Data set [1] deals with T1, Ubiquitin carboxyl-terminal hydrolase isozyme L3 (Homo sapiens, UniProt P15374).
T1 sequence (P15374 whole entry): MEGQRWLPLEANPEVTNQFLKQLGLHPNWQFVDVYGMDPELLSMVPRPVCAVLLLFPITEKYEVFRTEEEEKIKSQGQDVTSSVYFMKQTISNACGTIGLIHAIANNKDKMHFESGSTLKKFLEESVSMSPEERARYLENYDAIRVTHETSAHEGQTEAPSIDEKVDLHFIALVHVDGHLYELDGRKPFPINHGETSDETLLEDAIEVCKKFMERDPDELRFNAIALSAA
As to the kind of experiment: Inhibition of GST-tagged recombinant UCHL3 (unknown origin) using Ub-Lys-TAMRA as substrate incubated for 30 mins by fluorescence polarization assay. An outline of the steps: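 Recombinant DUB (UCHL1 or UCHL3 at 5 nM) preincubated 30 min RT with 8-point compound dilutions in Tris pH 7.5/NaCl or Tris pH 7.5 buffer with Tween-20, BSA and 5 mM BME. Ub-Lys-TAMRA (50 nM) added; fluorescence polarization (Ex 540/Em 590 nm) read at once and after 2 h RT. Triplicate; four-parameter IC50.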
In general terms: In fluorescence polarisation assays a small probe gives low polarisation when free and higher when bound to something large.

The target of data set [2] is T2, Ubiquitin carboxyl-terminal hydrolase 30 (Homo sapiens) (UniProt Q70CQ3).
T2 sequence (whole entry): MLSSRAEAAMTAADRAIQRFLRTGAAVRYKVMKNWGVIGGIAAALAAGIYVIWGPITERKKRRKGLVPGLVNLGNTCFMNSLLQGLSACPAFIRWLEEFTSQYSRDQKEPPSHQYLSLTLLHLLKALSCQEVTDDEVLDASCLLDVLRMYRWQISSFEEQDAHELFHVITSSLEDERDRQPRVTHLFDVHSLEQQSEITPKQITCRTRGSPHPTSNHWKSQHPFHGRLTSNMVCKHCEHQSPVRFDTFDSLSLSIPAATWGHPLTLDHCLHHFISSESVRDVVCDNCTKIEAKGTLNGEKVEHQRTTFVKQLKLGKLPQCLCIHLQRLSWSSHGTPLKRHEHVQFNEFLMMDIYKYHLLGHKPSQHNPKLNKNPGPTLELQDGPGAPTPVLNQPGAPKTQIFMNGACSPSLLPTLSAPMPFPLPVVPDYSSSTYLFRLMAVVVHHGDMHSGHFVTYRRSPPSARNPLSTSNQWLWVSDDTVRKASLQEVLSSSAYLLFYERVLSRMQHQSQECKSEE
Briefly: Inhibition of GST-tagged recombinant USP30 (unknown origin) using Ub-Lys-TAMRA as substrate at 1 uM incubated for 30 mins by fluorescence polarization assay.

Data set [3] addresses Ubiquitin carboxyl-terminal hydrolase isozyme L1 (Homo sapiens) (UniProt P09936). Briefly: Binding affinity to GST-tagged recombinant UCHL1 (unknown origin) assessed as covalent adduct formation at 13 uM incubated for 1 hr by LC-ESI-MS analysis.
Data set [4] in a line: Cytotoxicity against human HEK293 cells assessed as reduction in cell growth incubated for 72 hrs by live-cell time-lapse imaging. The format is toxicity, cell-based. An outline of the steps:
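HEK293 cells, 1,000 per well, seeded 24 h before exposure to 7 serial dilutions, in triplicate. Confluence imaged every 2 h for 72 h by IncuCyte live-cell time-lapse imaging. EC50 from four-parameter dose-response fit; mean ± SD of 12 technical replicates.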

The target of data set [5] is T3, Ubiquitin carboxyl-terminal hydrolase isozyme L1 (Homo sapiens, UniProt P09936).
T3 sequence (P09936 whole entry): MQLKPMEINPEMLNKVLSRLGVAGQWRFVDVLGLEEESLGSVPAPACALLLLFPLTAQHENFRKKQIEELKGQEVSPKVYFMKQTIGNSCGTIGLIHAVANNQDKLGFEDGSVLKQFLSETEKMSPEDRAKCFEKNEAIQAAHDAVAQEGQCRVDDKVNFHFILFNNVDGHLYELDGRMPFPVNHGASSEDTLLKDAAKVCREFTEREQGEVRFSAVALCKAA
Briefly: Inhibition of FLAG-tagged UCHL1 (unknown origin) expressed in CAL-51 cells using HA-Ub-VME as substrate incubated for 30 mins by HTRF assay. The format is cell-based. Put shortly: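 Cal51 cells stably expressing FLAG-UCHL1, plated overnight, exposed to compound 1 h at 37 °C. Washed, lysed 30 min on ice in Tris/NaCl/NP-40/CHAPS/MgCl2/BME buffer. Lysate mixed with HA-Ub-VME (100 nM) 30 min RT; anti-FLAG cryptate and anti-HA-XL added, overnight at 4 °C. HTRF Delta F read; IC50 by four-parameter fit, two biological triplicates.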
A general note: Time-resolved FRET reads energy transfer from a long-lived donor to a nearby acceptor.

Data set [6] concerns the target Ubiquitin carboxyl-terminal hydrolase isozyme L1 (Homo sapiens) (UniProt P09936). As to the kind of experiment: Inhibition of UCHL1 in human HEK293 cells using HA-Ub-VME as substrate at 0.1 to 10 uM incubated for 1 hr by immunoblotting analysis. The following applies: dose 0.1-10 µM. The format is cell-based. An outline of the steps:
(§1)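 Near-confluent HEK293 cells treated with compound in medium for 1 h at 37 °C, lysed in Tris/NP-40/CHAPS buffer with benzonase. Lysate (20 µg) reacted with HA-Ahx-Ahx-Ub-VME (0.5 µg) 15 min at room temperature, boiled 5 min at 95 °C in SDS loading buffer with BME, SDS-PAGE and immunoblot.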

The target in data set [7] is T4, Ubiquitin carboxyl-terminal hydrolase isozyme L5 (Homo sapiens) (UniProt Q9Y5K5).
T4 sequence (whole entry): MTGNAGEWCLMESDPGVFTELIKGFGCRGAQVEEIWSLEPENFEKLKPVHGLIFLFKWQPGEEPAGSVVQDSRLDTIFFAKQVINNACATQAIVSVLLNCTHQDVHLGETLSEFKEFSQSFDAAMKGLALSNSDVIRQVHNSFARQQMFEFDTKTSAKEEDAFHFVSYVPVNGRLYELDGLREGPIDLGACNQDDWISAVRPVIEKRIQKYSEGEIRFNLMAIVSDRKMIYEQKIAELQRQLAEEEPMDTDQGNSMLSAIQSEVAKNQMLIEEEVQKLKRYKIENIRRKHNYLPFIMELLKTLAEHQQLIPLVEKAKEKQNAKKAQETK
As to the kind of experiment: Inhibition of UCHL5 in human HEK293 cells using HA-Ub-VME as substrate at 0.1 to 10 uM incubated for 1 hr by immunoblotting analysis. The format is cell-based. Particulars: dose 0.1-10 µM. Put shortly:
as §1
Background: Immunoblotting shows a protein as a band on a membrane.

Molecules are shown by their SMILES. The source made the active and inactive calls. The rule behind the calls is not given here. A value given as a limit tells only on which side of the number the result lay.

Consider `N#CN1CC[C@H](C(=O)Nc2ncc(-c3ccccc3)s2)C1`, for which the IC50 in data set [1] is greater than 10000 nM; in data set [5], 550 nM. The inhibition entry in data set [2], in data set [6] and in data set [7] was “Active” throughout. Moreover, in data set [3], the result was Active. Further, the EC50 at 72 h in data set [4] amounted to 730 nM.

Regarding `C#Cc1ccc(-c2cnc(NC(=O)[C@H]3CCN(C#N)C3)s2)cc1`, the IC50 was greater than 10000 nM in data set [1] and 830 nM in data set [5]. For the same compound, the inhibition entry in data set [2], in data set [6] and in data set [7] was “Active” throughout. Moreover, the result in data set [3] was Active. Further, in data set [4], the EC50 at 72 h was determined as 350 nM.

As a reminder, the IC50 is the concentration that gives 50% inhibition. A word on the EC50: it is the concentration needed to bring the measured effect to its halfway point.

The record behind these values is ChEMBL document CHEMBL5107948, “Activity-based protein profiling reveals deubiquitinase and aldehyde dehydrogenase targets of a cyanopyrrolidine probe” (RSC Med Chem, 2021).
